Experimental data from ChEMBL document CHEMBL1125367 (J Med Chem, 1992).

Tests used:
[1] = biological target: D(1A) dopamine receptor (Rattus norvegicus) (UniProt P18901); assay: The percentage stimulation of adenylate cyclase activity of compound was measured on dopamine receptor D1 of Rat Striatum at 0.01 uM; type: functional
[2] = biological target: D(1A) dopamine receptor (Rattus norvegicus) (UniProt P18901); assay: Percent stimulation of adenylate cyclase activity at dopamine receptor D1 of Rat Striatum at 1 uM; type: functional; details: values are per cent of control
[3] = biological target: D(2) dopamine receptor (Rattus norvegicus) (UniProt P61169); assay: The percentage inhibition of adenylate cyclase activity of compound was measured on dopamine receptor D2 of Rat Striatum at 0.01 micro M; details: values are per cent of control
How it was run: (§1)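 D-2 inhibition of basal adenylate cyclase in rat striatal synaptic membranes, 20-30 μg protein. Medium: Tris-HCl pH 7.4, 100 mM NaCl, 0.5 mM ATP, 50 μM GTP, IBMX, [α-32P]ATP, with 0.1 μM SCH 23390 present to block D-1. Incubation 20 min at 25 °C, followed by double-column cAMP isolation. Activity is given as % of basal, quadruplicates, three experiments.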

[4] = biological target: D(1A) dopamine receptor (Rattus norvegicus) (UniProt P18901); assay: The percentage stimulation of adenylate cyclase activity of compound was measured on dopamine receptor D1 of Rat Striatum at 0.1 uM; type: functional
[5] = biological target: D(2) dopamine receptor (Rattus norvegicus) (UniProt P61169); assay: The percentage inhibition of adenylate cyclase activity of compound was measured on dopamine receptor D2 of Rat Striatum at 1 micro M; details: values are per cent of control; how it was run: as §1
[6] = biological target: D(2) dopamine receptor (Rattus norvegicus) (UniProt P61169); assay: The percentage inhibition of adenylate cyclase activity of compound was measured on dopamine receptor D2 of Rat Striatum at 10 micro M; details: values are per cent of control; how it was run: as §1
[7] = biological target: D(2) dopamine receptor (Rattus norvegicus) (UniProt P61169); assay: The percentage inhibition of adenylate cyclase activity of compound was measured on dopamine receptor D2 of Rat Striatum at 0.1 micro M; details: values are per cent of control; how it was run: as §1
[8] = biological target: D(1A) dopamine receptor (Rattus norvegicus) (UniProt P18901); assay: The percentage stimulation of adenylate cyclase activity of compound was measured on dopamine receptor D1 of Rat Striatum at 0.1uM; type: functional
D(1A) dopamine receptor [9] = biological target: T1, D(1A) dopamine receptor (Rattus norvegicus, UniProt P18901); assay: (§2) Inhibitory activity against [3H]-SCH- 23390 in Rat Striatal membrane; type: cell membranes
D(2) dopamine receptor = D(2) dopamine receptor (Rattus norvegicus, UniProt P61169); assay: Inhibitory activity against [3H]spiperone in Rat Striatal membrane; type: cell membranes
[10] = biological target: D(1A) dopamine receptor (Rattus norvegicus) (UniProt P18901); assay: Selectivity index of D1 receptor to that of D2 receptor was determined
How it was run: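 Index equals IC50 at D-1 ([3H]SCH 23390 binding) divided by IC50 at D-2 ([3H]spiperone binding), both measured in rat striatal membrane competition assays.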

[11] = biological target: D(1A) dopamine receptor (Rattus norvegicus) (UniProt P18901); assay: The percentage stimulation of adenylate cyclase activity of compound was measured on dopamine receptor D1 of Rat Striatum at 10 uM; type: functional; details: values are per cent of control
D(1A) dopamine receptor [12] = biological target: T1, D(1A) dopamine receptor; assay: as §2; type: cell membranes; remark: listed apart in the source
How it was run: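 Competition binding on rat striatal membranes. The D-1 site was labelled with [3H]SCH 23390 and the D-2 site with [3H]spiperone. IC50 is the concentration giving half-maximal inhibition of binding, reported as mean ± SEM.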

T1 sequence (P18901 whole entry): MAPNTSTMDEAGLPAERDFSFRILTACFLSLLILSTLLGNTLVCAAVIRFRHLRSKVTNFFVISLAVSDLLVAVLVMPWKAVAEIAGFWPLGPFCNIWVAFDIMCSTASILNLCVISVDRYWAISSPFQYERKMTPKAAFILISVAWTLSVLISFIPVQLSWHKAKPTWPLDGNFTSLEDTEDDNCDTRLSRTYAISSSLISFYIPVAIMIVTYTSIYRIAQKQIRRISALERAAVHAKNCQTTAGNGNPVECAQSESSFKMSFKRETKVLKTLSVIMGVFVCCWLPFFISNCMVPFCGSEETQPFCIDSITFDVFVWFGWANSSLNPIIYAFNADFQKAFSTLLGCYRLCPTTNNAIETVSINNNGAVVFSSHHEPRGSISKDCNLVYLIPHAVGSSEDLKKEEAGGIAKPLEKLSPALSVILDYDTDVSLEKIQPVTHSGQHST
D(1A) dopamine receptor (Rattus norvegicus), sequence (P18901 whole entry): as above
D(2) dopamine receptor (Rattus norvegicus), sequence (P61169 whole entry): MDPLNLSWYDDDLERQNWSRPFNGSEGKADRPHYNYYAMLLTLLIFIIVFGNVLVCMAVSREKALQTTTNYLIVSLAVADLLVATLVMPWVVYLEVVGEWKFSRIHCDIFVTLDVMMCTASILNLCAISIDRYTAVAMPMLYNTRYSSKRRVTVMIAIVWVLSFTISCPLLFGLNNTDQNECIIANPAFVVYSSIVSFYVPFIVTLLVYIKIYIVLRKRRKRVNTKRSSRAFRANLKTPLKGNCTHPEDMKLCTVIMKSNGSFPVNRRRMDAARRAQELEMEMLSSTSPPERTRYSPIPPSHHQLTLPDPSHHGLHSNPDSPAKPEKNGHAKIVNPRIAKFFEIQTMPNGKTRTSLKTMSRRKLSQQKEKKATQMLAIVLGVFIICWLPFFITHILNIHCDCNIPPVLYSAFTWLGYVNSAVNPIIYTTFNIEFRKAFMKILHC
D(2) dopamine receptor, sequence (P61169 whole entry): as above

NCCc1ccc(O)c(O)c1
stimulation [1]: 104%
residual activity [2]: 110%
residual activity [3]: 95%
stimulation [4]: 113%
residual activity [5]: 87%
residual activity [6]: 83%
residual activity [7]: 92%

Br.CCCN(CCCc1ccc(O)cc1)CCc1ccc(Cl)c(O)c1
residual activity [2]: 100%
residual activity [3]: 96.4%
stimulation [8]: 101%
IC50 (D(1A) dopamine receptor [9]): 16.9 µM
IC50 (D(2) dopamine receptor): 0.85 µM
residual activity [5]: 82%
Ratio [10]: 19.9
residual activity [11]: 110%
residual activity [7]: 86%

Br.NCCc1ccc(Cl)c(O)c1
residual activity [2]: 95%
residual activity [3]: 101%
stimulation [4]: 98%
IC50 (D(1A) dopamine receptor [9]): 25.3 µM
IC50 (D(2) dopamine receptor): 26.3 µM
residual activity [5]: 87%
residual activity [6]: 84%
Ratio [10]: 0.96
residual activity [11]: 105%
residual activity [7]: 90%

CCCN(CCc1ccc(O)cc1)CCc1ccc(Cl)c(O)c1
IC50 (D(1A) dopamine receptor [12]): 18.1 µM
residual activity ([1]; values are per cent of control): 126%
residual activity [2]: 136%
residual activity [3]: 92%
residual activity ([4]; values are per cent of control): 130%
IC50 (D(2) dopamine receptor): 0.9 µM
residual activity [5]: 74%
residual activity [6]: 74%
Ratio [10]: 20.1
residual activity [11]: 136%
residual activity [7]: 81%

Br.CCCN(CCC)CCc1ccc(Cl)c(O)c1
residual activity [2]: 105%
residual activity [3]: 96%
stimulation [4]: 101%
IC50 (D(1A) dopamine receptor [9]): 50.7 µM
IC50 (D(2) dopamine receptor): 12.9 µM
residual activity [5]: 90%
residual activity [6]: 86%
Ratio [10]: 3.93
residual activity [11]: 115%
residual activity [7]: 88%

CCCN(CCc1ccccc1)CCc1ccc(Cl)c(O)c1
stimulation [1]: 104%
residual activity [2]: 118%
residual activity [3]: 93%
stimulation [4]: 113%
IC50 (D(1A) dopamine receptor [9]): 24.4 µM
IC50 (D(2) dopamine receptor): 1.39 µM
residual activity [5]: 78%
residual activity [6]: 76%
Ratio [10]: 17.6
residual activity [11]: 128%
residual activity [7]: 86%

CCCN(CCc1cccc(O)c1)CCc1ccc(Cl)c(O)c1
stimulation [1]: 103%
residual activity [2]: 125%
residual activity [3]: 94%
stimulation [4]: 116%
IC50 (D(1A) dopamine receptor [9]): 11.2 µM
IC50 (D(2) dopamine receptor): 0.73 µM
residual activity [5]: 83%
residual activity [6]: 81%
Ratio [10]: 15.3
residual activity [11]: 128%
residual activity [7]: 91%

CCCN(CCc1ccccc1)CCc1cccc(O)c1
IC50 (D(1A) dopamine receptor [9]): 92.8 µM
IC50 (D(2) dopamine receptor): 0.75 µM
residual activity [5]: 86%
residual activity [6]: 84%
Ratio [10]: 124
residual activity [7]: 95%
